This is an account of results in ChEMBL document CHEMBL1147679, “Differential inhibition of group IVA and group VIA phospholipases A2 by 2-oxoamides” (2006).

Activity calls are given as the source filed them. No cut-off for these calls is given here.

For experiment [1], the target named is T1, Cytosolic phospholipase A2 (Homo sapiens) (UniProt P47712).
T1 sequence (whole entry): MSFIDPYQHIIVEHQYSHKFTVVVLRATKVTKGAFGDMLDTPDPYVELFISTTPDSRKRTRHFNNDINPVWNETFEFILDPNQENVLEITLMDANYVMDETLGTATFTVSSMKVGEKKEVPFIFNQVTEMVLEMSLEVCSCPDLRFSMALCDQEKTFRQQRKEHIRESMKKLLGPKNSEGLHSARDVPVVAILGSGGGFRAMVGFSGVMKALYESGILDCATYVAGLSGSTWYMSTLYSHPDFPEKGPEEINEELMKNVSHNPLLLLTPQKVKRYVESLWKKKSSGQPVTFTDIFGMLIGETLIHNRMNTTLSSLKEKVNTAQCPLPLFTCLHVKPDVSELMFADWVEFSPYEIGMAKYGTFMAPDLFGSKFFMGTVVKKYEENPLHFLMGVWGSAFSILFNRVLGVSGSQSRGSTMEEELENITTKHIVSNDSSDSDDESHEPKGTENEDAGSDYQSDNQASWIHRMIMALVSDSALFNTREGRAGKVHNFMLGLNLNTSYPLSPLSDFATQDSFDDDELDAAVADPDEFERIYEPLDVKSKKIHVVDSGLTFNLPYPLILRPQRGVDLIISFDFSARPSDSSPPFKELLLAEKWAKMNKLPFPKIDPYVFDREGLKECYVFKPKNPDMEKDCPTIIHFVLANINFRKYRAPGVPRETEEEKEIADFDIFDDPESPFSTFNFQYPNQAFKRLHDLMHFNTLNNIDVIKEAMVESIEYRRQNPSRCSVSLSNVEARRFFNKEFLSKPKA
As to the kind of experiment: Inhibition of group 4A cPLA2 at 0.091 mole fraction. In short, it runs like this:
(§1)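 Native human GIVA cPLA2 (10 ng) was assayed in 100 mM HEPES pH 7.5 with 80 µM CaCl2, 0.1 mg/mL fatty-acid-free BSA and 2 mM DTT. Substrate was 97 µM 1-palmitoyl-2-[14C]-arachidonoyl PC with 3 µM PIP2 and 400 µM Triton X-100 micelles, plus 1% DMSO. Runs were 30 min at 40 °C, read by modified Dole assay. Potency is XI(50) in surface mole fraction; highest dose 0.091 mole fraction.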

Experiment [2] deals with T2, 85/88 kDa calcium-independent phospholipase A2 (Homo sapiens) (UniProt O60733).
T2 sequence (whole entry): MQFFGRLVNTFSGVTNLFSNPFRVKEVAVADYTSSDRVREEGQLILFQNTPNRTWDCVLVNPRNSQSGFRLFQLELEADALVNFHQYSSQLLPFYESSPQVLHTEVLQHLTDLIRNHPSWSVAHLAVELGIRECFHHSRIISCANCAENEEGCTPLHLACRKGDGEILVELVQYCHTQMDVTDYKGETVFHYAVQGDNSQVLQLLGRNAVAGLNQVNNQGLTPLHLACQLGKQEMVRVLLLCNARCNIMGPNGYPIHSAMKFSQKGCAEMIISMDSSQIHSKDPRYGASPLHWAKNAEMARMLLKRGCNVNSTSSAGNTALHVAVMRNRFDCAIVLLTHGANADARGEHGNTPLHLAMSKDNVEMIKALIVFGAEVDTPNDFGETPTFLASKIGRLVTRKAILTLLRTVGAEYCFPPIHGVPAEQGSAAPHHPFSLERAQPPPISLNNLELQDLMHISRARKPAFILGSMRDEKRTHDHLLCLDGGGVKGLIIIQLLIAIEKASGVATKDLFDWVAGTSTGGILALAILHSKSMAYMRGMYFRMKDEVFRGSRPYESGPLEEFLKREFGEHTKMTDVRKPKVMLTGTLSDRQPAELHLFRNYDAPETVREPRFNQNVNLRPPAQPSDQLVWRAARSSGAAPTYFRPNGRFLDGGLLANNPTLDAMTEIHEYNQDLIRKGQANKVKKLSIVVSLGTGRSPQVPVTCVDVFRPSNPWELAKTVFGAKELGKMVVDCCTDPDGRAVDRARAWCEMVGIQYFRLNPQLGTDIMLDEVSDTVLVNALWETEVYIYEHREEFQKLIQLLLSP
The experiment is described as follows: Inhibition of group 6A iPLA2 at 0.091 mole fraction. Put shortly:
(§2)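 Recombinant human GVIA-2 iPLA2 (His-tagged) was expressed in Sf9 cells by baculovirus and purified on Ni-NTA. Enzyme (190 ng) acted on mixed micelles of 100 µM DPPC with [14C]-palmitoyl PC tracer and 400 µM Triton X-100, in HEPES pH 7.5 with EDTA, DTT and ATP and 1% DMSO. Runs were 30 min at 40 °C, read by modified Dole assay. XI(50) (mole fraction) came from a logarithmic or linear fit; highest dose 0.091 mole fraction.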

For experiment [3], the target named is T1, Cytosolic phospholipase A2 (Homo sapiens). As to the kind of experiment: Inhibition of group 4A cPLA2 at 0.01 mole fraction.
Experiment [4] addresses T2, 85/88 kDa calcium-independent phospholipase A2 (Homo sapiens). The experiment is described as follows: Inhibition of group 6A iPLA2 at 0.02 mole fraction.
The target is the same in experiment [5]. As to the kind of experiment: Inhibition of group 6A iPLA2. Put shortly: as §2
The target of experiment [6] is T1, Cytosolic phospholipase A2 (Homo sapiens). As to the kind of experiment: Inhibition of group 4A cPLA2. Put shortly: as §1
Another experiment relates to RAW264.7. As to the kind of experiment: Inhibition of LPS-stimulated prostaglandin PGE2 production in mouse RAW 264.7 macrophage-like cell line. Type of experiment: functional. Put shortly:
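RAW 264.7 cells in DMEM/10% FCS were plated at 5×10^5 per well, allowed to adhere 24 h, then held serum-free 18 h. Inhibitors, in DMSO (<0.5% v/v) diluted into serum-free medium, were added 30 min before 100 ng/mL E. coli 0111:B4 LPS for 24 h. Medium PGE2 was quantified by LC-MS (negative ESI, MRM) against a deuterated PGE2 internal standard.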

On to `COC(=O)CCCNC(=O)C(=O)CCCCc1ccccc1`, for which the inhibition in experiment [1] and in experiment [2] was 0% in each case.
On to `CCCCCCCCCCCCCCC(=O)C(=O)NCCCCCC`, for which the values for the inhibition in experiment [3] and in experiment [4] were 0% and 25%, respectively.
As for `NC(=O)C(=O)CCCCc1ccccc1`, the inhibition in experiment [1] and in experiment [2] was 0% each time.
Take `COC(=O)CCCNC(=O)C(=O)CCCc1ccccc1`: the inhibition in experiment [1] and in experiment [2] was 0% throughout.
For the compound `O=C(O)CCCNC(=O)C(=O)CCCCc1ccccc1`, the inhibition in experiment [1] and in experiment [2] was 0% in each case.
Consider `CCCCCCCCCCCCCC(=O)C(N)=O`, for which the inhibition in experiment [3] and in experiment [4] was 0% in each case.
On to `CCCCCCCCCCCCCCCCNC(=O)C(=O)CC`, for which the inhibition in experiment [3] came to 0%; in experiment [4] it was 25%.
For `CCCCCCCCCCCCCCC(=O)C(=O)N[C@@H](/C=C/C(=O)OC)CCCC`, the XI50 (mole fraction) is 0.032 in experiment [5] and 0.018 in experiment [6]. The Inhibition in the experiment with RAW264.7 came to 40%.
`CCCCCCCC/C=C\CCCCCCCC(=O)C(=O)NCCCC(=O)OC`: the XI50 (mole fraction) in experiment [5] amounted to 0.067; in experiment [6], 0.012. The Inhibition with RAW264.7 was 40%.
With `CCCCCCCC/C=C\CCCCCCCC(=O)C(=O)NCCCC(=O)O`, the inhibition in experiment [2] was found to be 0%. Moreover, the XI50 (mole fraction) in experiment [6] was determined as 0.011.
On to `O=C(O)CCCNC(=O)C(=O)CCCc1ccccc1`, for which the inhibition in experiment [1] and in experiment [2] was 0% each time.
Take `CCCCCCCCCCCCCCC(=O)C(=O)N[C@H](/C=C/C(=O)O)CCCC`: in experiment [2], the inhibition turned out to be 0%. The compound also came in with an XI50 (mole fraction) in experiment [6] of 0.003.
With `CCCCCCCCCCCCCCC(=O)C(=O)NCCCC(=O)OC`, the values for the inhibition in experiment [1] and in experiment [2] were 0% and 25%, respectively. The inhibition result in the experiment with RAW264.7 is “inactive”.
`CCCCCCCCCCCCCCC(=O)C(=O)NCCCC(=O)O`: in experiment [2], the inhibition was found to be 0%. This compound showed an XI50 (mole fraction) in experiment [6] of 0.017.

Usually inhibition stands for the change of the read-out against control, counted positive when it falls. What is called Inhibition is the drop in the measured response relative to a control, in per cent.
